From paper PMC3944102 (ACS chemical biology, 2013)
Read-outs that look alike come from different tables or passages of the source.

Legend:
VopS [1] = conditions: read-out: KM of VopS for ATP; cited from earlier work
VopS [2] = molecular target: T1, VopS (Vibrio parahaemolyticus serotype O3:K6, UniProt Q87P32); assay: biochemical
[3] = tested on: VopS transfected HeLa cells; assay: Cellular protein AMPylation, Western blot; assay type: cell-based; conditions: Western blotting, 1 and 3 at 10 µM, 4 at 5 µM, 18 h
VopSΔ30 = VopSΔ30 (Vibrio parahaemolyticus serotype O3:K6, UniProt Q87P32); assay: Differential hydrogen deuterium exchange; assay type: binding; conditions: 10 µM VopSΔ30, 100 µM or 30 µM ligand
HYPE Fic E234G = assay: Gel-based secondary screen, HYPE Fic E234G with histone H3 as substrate; assay type: biochemical, human; conditions: 10 µM compound, relative to DMSO control
VopS [4] = molecular target: T1, VopS; assay: biochemical; conditions: for Primary screen inhibition: LOPAC screen at 11 µM, FP read at 3 h, average of three replicates; for inhibition at 11 µM: read-out: Primary screen inhibition
VopS [5] = molecular target: T1, VopS; assay: biochemical; assay type: biochemical; conditions: for Gel based % inhibition VopS: 10 µM compound, relative to DMSO control; for Labeling of Cdc42 in gel (in words): 10 µM inhibitor; for inhibition at 10 µM: read-out: Gel based % inhibition VopS
VopS [6] = assay: biochemical; assay type: biochemical, Vibrio parahaemolyticus; conditions: VopS over HYPE, from gel based % inhibition at 10 µM
[7] = tested on: VopS transfected HeLa cells; assay: Cell rounding phenotype induced by VopS overexpression; assay type: cell-based; conditions: 10 µM
VopS [8] = molecular target: T1, VopS; assay type: biochemical
PAD4 = PAD4 (Homo sapiens, UniProt Q9UM07); assay: PAD4 FP-ABPP HTS counterscreen with fluorescein-conjugated F-amidine; assay type: biochemical
Outline: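 Fluorescence polarization read-out with the fluorescein-tagged probe FFA, which covalently modifies an active-site cysteine of PAD4 and gives a time-dependent rise in FP when incubated with the enzyme. Test compounds were run as concentration-response curves, and inhibition was read as reduced FP. Used as a counterscreen to flag quenchers, aggregators and other non-specific FP decreasers.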

[9] = read-out: CRC IC50 PAD4, PAD4 targeted FP-ABPP assay

Chain of PAD4 (Q9UM07 whole entry, species assumed): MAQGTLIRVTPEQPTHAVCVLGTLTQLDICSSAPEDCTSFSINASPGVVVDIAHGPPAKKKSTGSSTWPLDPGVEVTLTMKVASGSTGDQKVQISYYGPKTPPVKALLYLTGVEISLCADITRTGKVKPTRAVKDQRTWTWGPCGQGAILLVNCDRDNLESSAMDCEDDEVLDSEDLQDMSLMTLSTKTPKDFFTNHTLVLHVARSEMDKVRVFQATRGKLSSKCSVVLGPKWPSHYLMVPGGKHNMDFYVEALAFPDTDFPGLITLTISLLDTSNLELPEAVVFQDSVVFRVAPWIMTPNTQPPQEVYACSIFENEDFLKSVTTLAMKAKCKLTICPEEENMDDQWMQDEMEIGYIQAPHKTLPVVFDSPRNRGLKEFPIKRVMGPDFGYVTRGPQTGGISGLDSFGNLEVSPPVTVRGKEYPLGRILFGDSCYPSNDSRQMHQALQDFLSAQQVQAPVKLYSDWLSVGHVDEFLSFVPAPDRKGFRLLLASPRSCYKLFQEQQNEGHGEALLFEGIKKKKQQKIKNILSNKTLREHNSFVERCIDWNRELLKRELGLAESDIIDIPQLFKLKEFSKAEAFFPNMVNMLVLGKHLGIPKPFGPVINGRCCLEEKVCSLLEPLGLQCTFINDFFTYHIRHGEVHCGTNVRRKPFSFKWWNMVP

Row | SMILES | Km (VopS [1]) | IC50 (VopS [2]; IC50(ATP), 3 h, 7 replicates, ATP out competing Fl-ATP) | IC50 (VopS [2]; IC50, at 1, 2, and 3 h) | Cellular protein AMPylation [3] | HDX protection / binding region of VopS (VopSΔ30) | Gel based % inhibition HYPE (HYPE Fic E234G) | Primary screen inhibition (VopS [4]) | Gel based % inhibition VopS (VopS [5]) | Labeling of Cdc42 in gel (in words) (VopS [5]) | Fold selective (VopS [6]) | Reversal of cell rounding phenotype [7] | Kii (VopS [8]; varied substrate ATP) | Mechanism of inhibition (VopS [8]; varied substrate ATP) | Kii (VopS [8]; varied substrate Cdc42) | Mechanism of inhibition (VopS [8]; varied substrate Cdc42) | IC50 (PAD4; [9]) | inhibition at 11 µM (VopS [4]) | inhibition at 10 µM (VopS [5]) | Ki (VopS [8]; competitive with respect to Cdc42) | IC50 (PAD4)
1 | Nc1ncnc2c1ncn2[C@@H]1O[C@H](COP(=O)(O)OP(=O)(O)OP(=O)(O)O)[C@@H](O)[C@H]1O [ATP, adenosine triphosphate] | ~50 µM | 7 ± 1 µM | 6.8 to 7 µM | – | – | – | – | – | – | – | – | – | – | – | – | – | – | – | – | –
2 | CC(C)c1ccc2c(c1)c(SC(C)(C)C)c(CC(C)(C)C(=O)O)n2Cc1ccc(Cl)cc1 [Compound 3, MK886] | – | – | – | decreased cellular protein AMPylation | increased protection within the N-terminus of VopS (residues 59–75) | 4% | 41% ± 3 | 22% | decrease in labeling | 6 fold | unable to reverse the cell rounding phenotype | 50 ± 6 µM | Non-competitive | 99 ± 16 µM | Non-competitive | > 59 µM | – | – | – | –
3 | Nc1ncnc2c1ncn2[C@@H]1O[C@H](COP(=O)(O)OP(=O)(O)OP(=O)(O)OP(=O)(O)OC[C@H]2O[C@@H](n3cnc4c(N)ncnc43)[C@H](O)[C@@H]2O)[C@@H](O)[C@H]1O [Compound 2, Ap4A] | – | – | – | – | – | 41% | 47% ± 4 | 3% | – | – | – | – | – | – | – | > 59 µM | – | – | – | –
4 | Clc1ccc(C(c2ccc(Cl)cc2)n2cc[n+](CC(OCc3ccc(Cl)cc3Cl)c3ccc(Cl)cc3Cl)c2)cc1 (stereo not drawn) [Compound 4, calmidazolium] | – | – | – | did not show a significant decrease | binds to the N-terminal region of VopS (in particular residues 59–63) | 2% | – | – | decrease in labeling | 32 fold | – | 26 ± 4 µM | Non-competitive | 6 ± 1 µM | Competitive | – | 33% | 63% | 6 ± 1 µM | > 59 µM
5 | CC(C)(Sc1ccc(CCN(CCCCC2CCCCC2)C(=O)NC2CCCCC2)cc1)C(=O)O [Compound 1, GW7647] | – | – | – | decreased cellular protein AMPylation | – | 10% | – | – | decrease in labeling | 6 fold | unable to reverse the cell rounding phenotype | 41 ± 5 µM | Non-competitive | 20 ± 1 µM | Non-competitive | – | 61% | 55% | – | > 59 µM
